Converted amounts (≈) assume the structure as drawn.

The term ED50 denotes the dose at which the effect has come halfway, by size or by number of responders. By half-life is commonly meant the time needed for the level to fall by half in the phase considered.

The subject of one series is Citrobacter freundii. Put plainly: In vitro minimum inhibitory concentration was measured against Citrobacter freundii BS-16 (beta lactamase producer) strain. It counts as functional. An outline of the steps: (§1)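 MICs were determined by agar dilution with 2-fold dilutions giving final 128–0.0156 µg/mL, extended to 0.000977 µg/mL where needed. Streptococci were tested on brain heart infusion agar plus 20 units/mL catalase, Proteus on Mueller-Hinton with 3% agar, and others on Mueller-Hinton agar. Inocula were 100-fold-diluted overnight cultures, about 3 × 10^4 CFU/spot, read after overnight incubation at 36 °C.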

Series [1] has as its system Escherichia coli. Nature of the series: In vitro minimum inhibitory concentration was measured against Escherichia coli TEM-1 (Beta lactamase producer) strain. It counts as functional. In outline:
(§2)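 Streptococci were tested on brain heart infusion agar plus 20 units/mL catalase, Proteus on Mueller-Hinton with 3% agar, and others on Mueller-Hinton agar. Inocula were 100-fold-diluted overnight cultures, about 3 × 10^4 CFU/spot, read after overnight incubation at 36 °C.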

The subject of series [2] is Enterobacter cloacae. Nature of the series: tested for its efficacy against systemic murine infection caused by Enterobacter cloacae 5699. It counts as functional. An outline of the steps:
(§3)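 CD1 Swiss albino mice (18-20 g) were infected intraperitoneally with 0.5 mL of diluted culture. Within 5 min they received 1.0 mL test solution subcutaneously at the dorsal neck, in dilutions spanning 250–0.05 mg/kg. P. aeruginosa groups received a second dose at 3 h. Groups were six mice. ED50 was calculated by Reed–Muench interpolation of cumulative survival.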

Series [3] relates to Klebsiella pneumoniae. Put plainly: tested for its efficacy against systemic murine infection caused by Klebsiella pneumoniae A. It counts as functional. An outline of the steps:
as §3

In series [4] the test system is Klebsiella pneumoniae. Nature of the series: Bacterial challenge for systemic murine infection against Klebsiella pneumoniae A. It counts as functional. In outline:
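Mouse protection test in CD1 Swiss albino mice (18-20 g). Mice were infected intraperitoneally with 0.5 mL of diluted bacterial suspension. A single subcutaneous dose at the dorsal neck base was given within 5 min, with doses from 250 to 0.05 mg/kg. Six mice per group were used. ED50 was obtained by the Reed-Muench method.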

The subject of the next series is Micrococcus luteus. Nature of the series: In vitro minimum inhibitory concentration was measured against Micrococcus luteus ATCC 9341 strain. It counts as functional. In outline:
as §2

Series [5] has as its target T1, Peptidoglycan D,D-transpeptidase MrdA (Escherichia coli K-12) (UniProt P0AD65).
T1 sequence (whole entry): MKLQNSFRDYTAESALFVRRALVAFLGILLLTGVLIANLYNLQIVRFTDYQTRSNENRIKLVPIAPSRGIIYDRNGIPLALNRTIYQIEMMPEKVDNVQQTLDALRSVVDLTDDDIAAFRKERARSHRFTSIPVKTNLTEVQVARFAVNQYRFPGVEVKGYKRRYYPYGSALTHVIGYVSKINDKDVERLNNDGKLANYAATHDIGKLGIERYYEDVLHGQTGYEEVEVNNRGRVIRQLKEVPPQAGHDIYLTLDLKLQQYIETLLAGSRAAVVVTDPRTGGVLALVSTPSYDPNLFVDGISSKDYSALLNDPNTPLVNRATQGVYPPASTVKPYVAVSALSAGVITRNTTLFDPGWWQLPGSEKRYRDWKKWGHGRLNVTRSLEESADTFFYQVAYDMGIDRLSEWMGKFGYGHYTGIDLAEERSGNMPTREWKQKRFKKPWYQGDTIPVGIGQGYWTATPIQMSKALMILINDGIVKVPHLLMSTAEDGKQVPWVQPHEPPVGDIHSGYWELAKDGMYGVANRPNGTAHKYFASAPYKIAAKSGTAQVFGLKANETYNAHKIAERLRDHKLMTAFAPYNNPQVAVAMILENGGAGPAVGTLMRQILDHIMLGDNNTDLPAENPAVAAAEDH
Put plainly: Affinity for penicillin binding protein 2 of Escherichia coli UB1005 (DC0) was evaluated. The arrangement: unit not given here. An outline of the steps:
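Solubilised membranes from sonicated E. coli UB1005 served as the binding-protein source. Binding was read as inhibition of [14C]penicillin G binding.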

The test system of series [6] is Proteus mirabilis. Nature of the series: In vitro minimum inhibitory concentration was measured against Proteus mirabilis 90 strain.; (</=). It counts as functional. An outline of the steps: as §1
The test system of series [7] is Pseudomonas aeruginosa. Put plainly: In vitro minimum inhibitory concentration was measured against Pseudomonas aeruginosa 18S/H strain. It counts as functional. An outline of the steps:
as §2

Series [8] relates to Staphylococcus aureus. Put plainly: tested for its efficacy against systemic murine infection caused by Staphylococcus aureus smith. It counts as functional. An outline of the steps: as §3
For series [9], the system named is Staphylococcus aureus. Put plainly: Bacterial challenge for systemic murine infection against Staphylococcus aureus Smith. It counts as functional.
The subject of series [10] is Streptococcus pneumoniae. Nature of the series: tested for its efficacy against systemic murine infection caused by Streptococcus pneumoniae 6301. It counts as functional. In outline:
as §3

For series [11], the system named is Serratia marcescens. Nature of the series: tested for its efficacy against systemic murine infection caused by Serratia marcescens SM. It counts as functional. An outline of the steps:
as §3

Series [12] relates to Staphylococcus aureus. Nature of the series: In vitro minimum inhibitory concentration was measured against Staphylococcus aureus 67-0 (Methicillin resistant) strain. It counts as functional.
Series [13] concerns Staphylococcus aureus. Put plainly: In vitro minimum inhibitory concentration was measured against Staphylococcus aureus 753 (Methicillin resistant) strain. It counts as functional.
For series [14], the system named is Streptococcus pneumoniae. Put plainly: In vitro minimum inhibitory concentration was measured against Streptococcus pneumoniae 6301 strain.; (</=). It counts as functional. In outline: as §1
The test system of series [15] is Streptococcus pyogenes. Nature of the series: In vitro minimum inhibitory concentration was measured against Streptococcus pyogenes 4 strain.; (</=). It counts as functional. An outline of the steps:
as §1

The subject of series [16] is Escherichia coli. Put plainly: Minimum inhibitory concentration for DC2, a permeability mutant. An outline of the steps:
as §1

The test system of series [17] is Escherichia coli. Nature of the series: Minimum inhibitory concentration against E. coli UB1005 (DC0).
For series [18], the system named is Pseudomonas aeruginosa. Put plainly: tested for its efficacy against systemic murine infection caused by Pseudomonas aeruginosa 8780.
Series [19] is described as follows: Half life was measured as degradation by HPLC analysis. It counts as ADME.
Series [20] concerns Klebsiella pneumoniae. Nature of the series: Tested for its efficacy against systemic murine infection caused by Klebsiella pneumoniae A. It counts as functional. An outline of the steps: as §3
For series [21], the system named is Proteus mirabilis. Nature of the series: In vitro minimum inhibitory concentration was measured against Proteus mirabilis 90 strain. It counts as functional. In outline:
as §2

The subject of series [22] is Pseudomonas aeruginosa. Put plainly: Tested for its efficacy against systemic murine infection caused by Pseudomonas aeruginosa 8780. It counts as functional. In outline: as §3
The test system of series [23] is Streptococcus pneumoniae. Put plainly: Tested for its efficacy against systemic murine infection caused by Streptococcus pneumoniae 6301. It counts as functional. In outline:
as §3

The test system of series [24] is Serratia marcescens. Nature of the series: Tested for its efficacy against systemic murine infection caused by Serratia marcescens SM. It counts as functional. In outline: as §3
The subject of series [25] is Streptococcus pneumoniae. Put plainly: In vitro minimum inhibitory concentration was measured against Streptococcus pneumoniae 6301 strain. It counts as functional. In outline:
as §2

In series [26] the test system is Staphylococcus aureus. Nature of the series: Tested for its efficacy against systemic murine infection caused by Staphylococcus aureus smith. It counts as functional. An outline of the steps:
as §3

Series [27] concerns Streptococcus pyogenes. Nature of the series: In vitro minimum inhibitory concentration was measured against Streptococcus pyogenes 4 strain. It counts as functional. An outline of the steps: as §2
The test system of series [28] is Enterobacter cloacae. Nature of the series: Tested for its efficacy against systemic murine infection caused by Enterobacter cloacae 5699. It counts as functional.
Series [29] relates to Penicillin-binding protein 3 (Escherichia coli). Nature of the series: Affinity for penicillin binding protein 3 of Escherichia coli UB1005 (DC0) was evaluated. The arrangement: unit not given here.

Consider `CO/N=C(\C(=O)N[C@@H]1C(=O)N2C(C(=O)O)=C(COC(C)=O)CS[C@H]12)c1csc(N)n1` [CEFOTAXIME], for which the MIC with Citrobacter freundii was 32 µg/mL (≈ 70.3 µM); with Escherichia coli [1], 0.063 µg/mL (≈ 0.138 µM); against Micrococcus luteus, 0.031 µg/mL (≈ 0.0681 µM); in the series with Proteus mirabilis [6], under 0.016 µg/mL; against Pseudomonas aeruginosa [7], 128 µg/mL (≈ 281 µM); with Staphylococcus aureus [12], over 128 µg/mL. For the same compound, the MIC was over 128 µg/mL in the series on Staphylococcus aureus [13]; under 0.016 µg/mL in the series on Streptococcus pneumoniae [14]; at most 0.016 µg/mL in the series on Streptococcus pyogenes [15]; under 0.016 µg/mL with Escherichia coli [16]; 0.031 µg/mL (≈ 0.0681 µM) with Escherichia coli [17]. Moreover, the ED50 in the series on Enterobacter cloacae [2] was 50 mg/kg; in the series with Klebsiella pneumoniae [3], 45 mg/kg; in the series with Staphylococcus aureus [8], 6 mg/kg; in the series on Streptococcus pneumoniae [10], 69 mg/kg; in the series with Serratia marcescens [11] it was under 25 mg/kg; in the series with Pseudomonas aeruginosa [18] it was over 250 mg/kg. Besides, the figures for the LD50 in the series on Klebsiella pneumoniae [4] and in the series with Staphylococcus aureus [9] were 45 and 6, respectively. Further, the Binding affinity in series [5] turned out to be 100.
In series [19], `CO/N=C(\C(=O)N[C@@H]1C(=O)N2C(C(=O)O)=C(CN3CCN(c4cc5c(cc4F)c(=O)c(C(=O)O)cn5C4CC4)CC3)CS[C@H]12)c1csc(N)n1` had a half-life of 6 days. The MIC in the series with Citrobacter freundii came out at 0.125 µg/mL (≈ 0.172 µM); against Escherichia coli [1], 0.25 µg/mL (≈ 0.344 µM); with Micrococcus luteus, 0.125 µg/mL (≈ 0.172 µM); in the series with Proteus mirabilis [21] it was 2 µg/mL (≈ 2.75 µM); against Pseudomonas aeruginosa [7] it was 2 µg/mL (≈ 2.75 µM); against Staphylococcus aureus [12], 8 µg/mL (≈ 11 µM). Also, the MIC was 4 µg/mL (≈ 5.5 µM) in the series on Staphylococcus aureus [13]; 0.063 µg/mL (≈ 0.0867 µM) against Streptococcus pneumoniae [25]; 0.063 µg/mL (≈ 0.0867 µM) in the series on Streptococcus pyogenes [27]; 0.063 µg/mL (≈ 0.0867 µM) in the series on Escherichia coli [16]; 1 µg/mL (≈ 1.38 µM) against Escherichia coli [17]. Moreover, the ED50 with Klebsiella pneumoniae [20] is 25 mg/kg; with Pseudomonas aeruginosa [22], 38 mg/kg; in the series on Streptococcus pneumoniae [23], 54 mg/kg; in the series on Serratia marcescens [24], 25 mg/kg; in the series on Staphylococcus aureus [26] it was over 100 mg/kg; in the series with Enterobacter cloacae [28], 14 mg/kg. Besides, the LD50 was over 10000 with Klebsiella pneumoniae [4] and over 8 with Staphylococcus aureus [9]. Further, the values for the Binding affinity in series [5] and in series [29] were 100 and 0.5, respectively.
